Experimental data: ChEMBL document CHEMBL5647689, “Functional role and therapeutic potential of the pim-1 kinase in colon carcinoma” (Neoplasia, 2013)
The source made the active and inactive calls. The rule behind the calls is not given here.

Columns and labels:
HCT-116 [1] = experiment: Downregulation of E-cadherin levels in human HCT-116 cells at 2 uM incubated for 24 hrs by Western blotting analysis; format: functional, cell-based
How it was run: (§1)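 HCT-116 lysates were made on ice in PBS with 1 mM EDTA, 1% NP-40, protease and phosphatase inhibitors, then sonicated and cleared by centrifugation. Protein was measured by DC assay. 40 µg ran on 10% SDS-PAGE and went onto PVDF (0.45 µm). Blocking used 5% milk/TBST; primary antibodies ran overnight at 4°C, then HRP secondaries for 1 h. Detection was ECL with densitometric quantitation of scanned bands.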

HCT-116 [2] = experiment: Induction of apoptosis in siRNA-mediated Pim-1 knockout human HCT-116 cells assessed as increase in caspase 3/7 activity at 0.7 uM incubated for 72 hrs by Caspase-Glo 3/7 reagent based microplate reader analysis; format: functional, cell-based
How it was run: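 HCT-116 cells (1 x 10^3/well) were exposed to the inhibitor in IMDM/10% FCS for 72 h at 37°C. Caspase-3/7 was read by Caspase-Glo 3/7: substrate diluted 1:5 in serum-free medium, 1 h at room temperature in the dark, then luminescence. A WST-1 assay run in parallel on the same plate normalized for cell density.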

HCT-116 [3] = experiment: Downregulation of p-STAT3 levels at serine 727 residue in human HCT-116 cells at 2 uM incubated for 24 hrs by Western blotting analysis; format: functional, cell-based; how it was run: as §1
HCT-116 [4] = experiment: Downregulation of pim-1 levels in human HCT-116 cells at 2 uM incubated for 24 hrs by Western blotting analysis; format: functional, cell-based; how it was run: as §1
HCT-116 [5] = experiment: Downregulation of c-Myc levels in human HCT-116 cells at 2 uM incubated for 24 hrs by Western blotting analysis; format: functional, cell-based; how it was run: as §1
HCT-116 [6] = experiment: Antiproliferative activity against siRNA-mediated Pim-1 knockout human HCT-116 cells assessed as reduction in cell viability measured after 72 hrs; format: functional, cell-based; conditions: dose 0.066-66 µM
How it was run: (§2)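 HCT-116 (1 x 10^3/well) or LS174T (3 x 10^3/well) cells were grown in IMDM/10% FCS at 37°C, 5% CO2. The medium was replaced with IMDM/10% FCS containing the inhibitor at the indicated concentrations, and cells were kept 72 h at 37°C. Inhibitor stock was 20 mg/ml in DMSO, diluted in PBS or medium.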

HCT-116 [7] = experiment: Downregulation of p-p21 levels in human HCT-116 cells at 2 uM incubated for 24 hrs by Western blotting analysis; format: functional, cell-based; how it was run: as §1
LS174T = experiment: Antiproliferative activity against siRNA-mediated Pim-1 knockout human LS174T cells assessed as reduction in cell viability measured after 72 hrs; format: functional, cell-based; conditions: dose 0.13-130 µM; how it was run: as §2
[8] = Toxicity in athymic nude mouse xenografted with human HCT-116 cells assessed as behavioural changes in at 70 mg/kg, ip administered twice a week measured after 14 days; format: organism-based; conditions: in vivo, 336 h, time 14 day
HCT-116 [9] = experiment: Synergistic antitumor activity against PEI complexed siRNA-mediated Pim-1 knockout human HCT-116 cells xenografted in athymic nude mouse assessed as tumor growth inhibition at 70 mg/kg, ip administered on day 3 to 4 measured after 14 days; format: functional; conditions: HCT-116, 336 h, time 14 day, read-out: TGI
HCT-116 [10] = experiment: Induction of apoptosis in siRNA-mediated Pim-1 knockout human HCT-116 cells assessed as fold increase in caspase 3/7 activity incubated for 72 hrs by Caspase-Glo 3/7 reagent based microplate reader analysis; format: functional
How it was run: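 HCT-116 cells, 5 x 10^2 per well, transfected with 20 nM siPim-1 […], held 72 h at 37°C. Caspase substrate diluted 1:5 in serum-free medium added for 1 h at room temperature in the dark; luminescence read. Signal normalized to a parallel WST-1 assay on the same plate. Means ± SEM.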

HCT-116 [11] = experiment: Antiproliferative activity against siRNA-mediated Pim-1 knockout human HCT-116 cells assessed as increase in pim-1 mRNA levels measured after 24 hrs by q-PCR analysis; format: functional, cell-based; conditions: dose 1-3 µM
How it was run: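 HCT-116 cells seeded at 3.5 x 10^5 per six-well well under standard conditions, then exposed 24 h at 37°C to 1 or 3 µM in IMDM/10% FCS. Total RNA was extracted by phenol/chloroform, and Pim-1 mRNA was measured by SYBR Green qPCR run in parallel with actin. Levels were expressed as 2^CP(target)/2^CP(actin).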

HCT-116 [12] = experiment: Induction of apoptosis in human HCT-116 cells assessed as fold increase in caspase 3/7 activity incubated for 72 hrs by Caspase-Glo 3/7 reagent based microplate reader analysis; format: functional
HCT-116 [13] = experiment: Synergistic antitumor activity against PEI complexed siRNA-mediated luciferase knockout human HCT-116 cells xenografted in athymic nude mouse assessed as tumor growth inhibition at 70 mg/kg, ip administered on day 3 to 4 measured after 14 days; format: functional; conditions: HCT-116, 336 h, time 14 day, read-out: TGI
HCT-116 [14] = experiment: cells; conditions: Homo sapiens, HCT-116, 72 h
HCT-116 [15] = experiment: Antitumor activity against PEI complexed siRNA-mediated Pim-1 knockout human HCT-116 cells xenografted in athymic nude mouse assessed as increase in pim-1 levels in tumor at 40 to 70 mg/kg, ip administered on day 3 to 4 measured after 14 days by immunohistochemical staining based analysis; format: functional, organism-based; conditions: dose 40-70 mg/kg, time 14.0 day
How it was run: (§3)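 Nude mice (Foxn1nu, 6–8 weeks) carried s.c. HCT-116 flank tumours (1.5 x 10^6 cells) and were randomized at 40–50 mm3, n = 12 tumours/group. PEI F25-LMW-complexed siRNA (Pim-1 or control) was given at 10 µg i.p. every 2–3 days; 70 or 40 mg/kg in PBS was given i.p. every 3–4 days. Paraffin tumour sections were stained for Pim-1 and ranked 0–4.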

[16] = Downregulation of miR-15b expression in human HCT-116 cells at 3 uM incubated for 24 hrs by […] analysis; format: functional
HCT-116 [17] = experiment: Synergistic antitumor activity against PEI complexed siRNA-mediated Pim-1 knockout human HCT-116 cells xenografted in athymic nude mouse assessed as tumor growth inhibition at 40 mg/kg, ip administered on day 3 to 4 measured after 14 days; format: functional; conditions: HCT-116, 336 h, time 14 day, read-out: TGI
[18] = Toxicity in athymic nude mouse xenografted with human HCT-116 cells assessed as change in body weight at 70 mg/kg, ip administered twice a week measured after 14 days; format: organism-based; conditions: in vivo, 336 h, time 14 day
HCT-116 [19] = experiment: Synergistic antitumor activity against PEI complexed siRNA treated human HCT-116 cells xenografted in athymic nude mouse assessed as tumor growth inhibition at 40 mg/kg, ip administered on day 3 to 4 measured after 14 days; format: functional; conditions: HCT-116, 336 h, time 14 day, read-out: TGI
[20] = Toxicity in athymic nude mouse xenografted with human HCT-116 cells assessed as change in body weight at 40 mg/kg, ip administered twice a week measured after 14 days; format: organism-based; conditions: in vivo, 336 h, time 14 day
HCT-116 [21] = experiment: cells; conditions: Homo sapiens, HCT-116, 72 h; remark: listed apart in the source
HCT-116 [22] = experiment: Antitumor activity against PEI complexed siRNA-mediated luciferase knockout human HCT-116 cells xenografted in athymic nude mouse assessed as increase in pim-1 levels in tumor at 40 to 70 mg/kg, ip administered on day 3 to 4 measured after 14 days by immunohistochemical staining based analysis; format: functional, organism-based; conditions: dose 40-70 mg/kg, time 14.0 day; how it was run: as §3
HCT-116 [23] = experiment: Induction of miR-15b mediated pim-1 expression in human HCT-116 cells assessed as increase in luciferase activity at 3 uM incubated for 72 hrs by luminometer analysis; format: functional, cell-based
How it was run: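 HCT-116 cells (3 x 10^4 per 24-well well) co-transfected via PEI F25-LMW with 125 ng pGL3 luciferase reporter carrying Pim-1 3′UTR, intact or miR-15b-seed-mutated. After 48 h, 1 or 3 µM in IMDM/10% FCS was added for 24 h at 37°C. Lysate was mixed with luciferase substrate and read on a luminometer.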

HCT-116 [24] = experiment: Synergistic antitumor activity against human HCT-116 cells xenografted in athymic nude mouse assessed as tumor growth inhibition at 70 mg/kg, ip administered on day 3 to 4 measured after 14 days; format: functional; conditions: HCT-116, 336 h, time 14 day, read-out: TGI
[25] = Toxicity in athymic nude mouse xenografted with human HCT-116 cells assessed as behavioural changes in at 40 mg/kg, ip administered twice a week measured after 14 days; format: organism-based; conditions: in vivo, 336 h, time 14 day

For Cn1c2c(c3ccc(Cl)c(Cl)c31)C(C#N)C1(CCNCC1)NC2=O (stereo unspecified), the Activity (HCT-116 [1]) was “Active”, the Activity (HCT-116 [2]) was “Active” and the Activity (HCT-116 [3]) was “Active”. The Activity (HCT-116 [4]) was “Active”, the Activity (HCT-116 [5]) was “Active” and the Activity (HCT-116 [6]) was “Dose-Dependent Effect”. The Activity (HCT-116 [7]) was “Active” and the Activity (LS174T) was “Dose-Dependent Effect”.

For O=c1[nH]cc(F)c(=O)[nH]1 [FLUOROURACIL], the Activity [8] was “Toxic”, the inhibition in vivo at 70 mg/kg (HCT-116 [9]) was about 30% and the “fold change (FC)” value (HCT-116 [10]) was 1.4. For the same molecule, the Activity (HCT-116 [11]) was “Dose-Dependent Effect”, the “fold change (FC)” value (HCT-116 [12]) was about 1.7 and the inhibition in vivo at 70 mg/kg (HCT-116 [13]) was about 30%. For the same molecule, the IC50 (HCT-116 [14]) was 10.1 µM, the Activity (HCT-116 [15]) was “Active” and the Activity [16] was 40%. The inhibition in vivo at 40 mg/kg (HCT-116 [17]) was about 60%, the Activity [18] was “Toxic” and the inhibition in vivo at 40 mg/kg (HCT-116 [19]) was about 20%. For the same molecule, the Activity [20] was “Non-Toxic”, the IC50 (HCT-116 [21]) was 3.2 µM and the Activity (HCT-116 [22]) was “Active”. The Activity (HCT-116 [23]) was “Active”, the inhibition in vivo at 70 mg/kg (HCT-116 [24]) was about 40% and the Activity [25] was “Non-Toxic”.
